This note sets out measurements from ChEMBL document CHEMBL2401649, “Cyclic enkephalins with a diversely substituted guanidine bridge or a thiourea bridge: synthesis, biological and structural evaluations” (J Med Chem, 2013).

Structures are written as SMILES. Some results are limits rather than exact numbers.

The target of assay [1] is Kappa-type opioid receptor (Cavia porcellus, UniProt P41144). Nature of the assay: Displacement of [3H]-U69,593 from kappa opioid receptor in guinea pig brain membranes after 2 hrs by liquid scintillation counting analysis. It is filed as cell membranes, Membrane. A digest of the protocol: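 Guinea pig brain membranes incubated 2 h at 0 °C with 0.80 nM [3H]U69,593 plus competitor. IC50 taken from log-dose displacement curves.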
Chain of Kappa-type opioid receptor (P41144 whole entry): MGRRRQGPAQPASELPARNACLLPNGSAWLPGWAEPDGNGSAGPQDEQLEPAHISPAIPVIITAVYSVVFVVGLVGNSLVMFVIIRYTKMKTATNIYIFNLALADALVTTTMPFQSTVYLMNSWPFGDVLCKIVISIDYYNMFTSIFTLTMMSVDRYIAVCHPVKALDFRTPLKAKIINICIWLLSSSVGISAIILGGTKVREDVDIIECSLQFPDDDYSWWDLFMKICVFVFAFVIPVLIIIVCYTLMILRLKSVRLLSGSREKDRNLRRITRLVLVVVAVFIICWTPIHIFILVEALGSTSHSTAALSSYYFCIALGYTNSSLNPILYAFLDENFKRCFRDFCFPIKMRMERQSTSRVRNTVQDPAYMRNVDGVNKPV
Background: Displacement assays read how much labelled ligand stays bound in the presence of the test substance.

The target in assay [2] is T1, Mu-type opioid receptor (Rattus norvegicus, UniProt P33535). Put plainly: Displacement of [3H]-DAMGO from mu opioid receptor in Wistar rat brain membranes after 45 mins by liquid scintillation counting analysis. Type of assay: cell membranes, Membrane.
T1 sequence (P33535 whole entry): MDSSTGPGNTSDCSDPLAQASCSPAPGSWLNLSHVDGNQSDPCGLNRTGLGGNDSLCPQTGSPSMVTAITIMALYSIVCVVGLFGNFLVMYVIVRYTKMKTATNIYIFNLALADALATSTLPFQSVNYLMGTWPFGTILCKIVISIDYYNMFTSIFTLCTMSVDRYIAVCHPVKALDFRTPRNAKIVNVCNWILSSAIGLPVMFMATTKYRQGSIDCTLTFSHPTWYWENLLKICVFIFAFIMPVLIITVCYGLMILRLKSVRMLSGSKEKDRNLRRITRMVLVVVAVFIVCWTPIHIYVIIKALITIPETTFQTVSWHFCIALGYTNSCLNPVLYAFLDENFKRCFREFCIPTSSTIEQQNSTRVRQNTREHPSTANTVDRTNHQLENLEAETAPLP
Assay [3] has as its target Delta-type opioid receptor (Rattus norvegicus, UniProt P33533). Nature of the assay: Displacement of [3H]-DIDI from delta opioid receptor in Wistar rat brain membranes after 45 mins by liquid scintillation counting analysis. Type of assay: cell membranes, Membrane.
The target in assay [4] is T1, Mu-type opioid receptor. Nature of the assay: Agonist activity at mu opioid receptor in rat brain membranes assessed as stimulation of [35S]GTPgammaS binding after 60 mins in presence of GDP. It is filed as functional, cell membranes. (Binding of GTPγS marks nucleotide exchange on a G protein.)
The next assay is filed under the species Rattus norvegicus. Put plainly: Selectivity ratio of Ki for delta opioid receptor in Wistar rat brain membranes to Ki for mu opioid receptor in Wistar rat brain membranes. Conditions: Membrane. Type of assay: cell membranes.
Assay [5] concerns the target Mu-type opioid receptor (Cavia porcellus, UniProt P97266). Nature of the assay: Agonist activity at mu opioid receptor in guinea pig ileum. It is filed as tissue-based. In short, it runs like this: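 Isolated guinea pig ileum (MOR) and mouse vas deferens (DOR) bioassays; Leu-enkephalin dose-response curve run as standard on each preparation, test IC50 values normalized to it.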

Chain of Delta-type opioid receptor (P33533 whole entry): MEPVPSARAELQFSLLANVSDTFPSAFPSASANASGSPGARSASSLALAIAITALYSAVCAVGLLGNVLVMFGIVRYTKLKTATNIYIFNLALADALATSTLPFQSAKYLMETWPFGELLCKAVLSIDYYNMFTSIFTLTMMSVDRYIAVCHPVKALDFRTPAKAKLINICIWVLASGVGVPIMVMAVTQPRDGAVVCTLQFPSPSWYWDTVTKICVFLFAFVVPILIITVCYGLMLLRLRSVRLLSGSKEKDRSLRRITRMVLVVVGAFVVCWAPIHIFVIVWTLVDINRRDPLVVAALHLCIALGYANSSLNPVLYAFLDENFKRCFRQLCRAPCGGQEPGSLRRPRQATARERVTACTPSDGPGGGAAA
Chain of Mu-type opioid receptor (Cavia porcellus, UniProt P97266) (P97266 whole entry): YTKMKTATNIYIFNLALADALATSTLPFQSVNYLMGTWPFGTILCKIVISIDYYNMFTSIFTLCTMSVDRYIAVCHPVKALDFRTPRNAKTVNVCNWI

What is called Ki is a dissociation constant, usually derived from enzyme kinetics or from competition with a known ligand. A low value points to higher affinity. One may read the IC50 as the concentration needed to halve the response being measured. For `CC(C)C[C@@H]1NC(=O)[C@H](Cc2ccccc2)NC(=O)CNC(=O)[C@H](NC(=O)[C@@H](N)Cc2ccc(O)cc2)CCCN/C(N(C)C)=N\CCC[C@@H](C(N)=O)NC1=O`, the inhibition constant (Ki) in assay [1] is above 500 nM; on Mu-type opioid receptor [2], 14.3 nM; in assay [3], 146 nM. Further, the IC50 is 19.5 nM at Mu-type opioid receptor [2] and 195 nM in assay [3]. The values for the EC50 on Mu-type opioid receptor [4] (read-out: EC50) and on Mu-type opioid receptor [4] (read-out: pEC50 (converted)) were 1520 nM and 1550 nM, respectively. In addition, the Ratio Ki in the assay listed under Rattus norvegicus was 10.2.

On to `CN(C)/C1=N/C[C@@H](C(N)=O)NC(=O)[C@H](Cc2ccccc2)NC(=O)CNC(=O)[C@H](NC(=O)[C@@H](N)Cc2ccc(O)cc2)CN1`, for which the EC50 at Mu-type opioid receptor [4] (read-out: EC50) came out at 1830 nM.

Take `CC(C)C[C@@H]1NC(=O)[C@H](Cc2ccccc2)NC(=O)CNC(=O)[C@H](NC(=O)[C@@H](N)Cc2ccc(O)cc2)CCCN/C(N2CCCC2)=N\CCC[C@@H](C(N)=O)NC1=O`: the IC50 was 234 nM at Mu-type opioid receptor [2] and 832 nM in assay [3]. Also, the Ki at Mu-type opioid receptor [2] was 175 nM; in assay [3], 628 nM. The EC50 on Mu-type opioid receptor [4] (read-out: EC50) was 8000 nM; on Mu-type opioid receptor [4] (read-out: pEC50 (converted)) it was 8130 nM. Further, in the assay filed under Rattus norvegicus, the Ratio Ki amounted to 3.6.

As to `CC(C)C[C@@H]1NC(=O)[C@H](Cc2ccccc2)NC(=O)CNC(=O)[C@H](NC(=O)[C@@H](N)Cc2ccc(O)cc2)CCCNC(=S)NCCC[C@@H](C(N)=O)NC1=O`, the figures for the IC50 (on Mu-type opioid receptor [2]; in assay [3]) were 12.3 nM and 97.7 nM, respectively. Further, the inhibition constant Ki at Mu-type opioid receptor [2] was 9.1 nM; in assay [3], 75.7 nM. For the same compound, the EC50 on Mu-type opioid receptor [4] (read-out: EC50) is 589 nM; on Mu-type opioid receptor [4] (read-out: pEC50 (converted)), 603 nM. Moreover, the Ratio Ki in the assay filed under Rattus norvegicus came out at 8.3.

Take `NC(=O)[C@@H]1C/N=C(/N2CCCCC2)NC[C@@H](NC(=O)[C@@H](N)Cc2ccc(O)cc2)C(=O)NCC(=O)N[C@@H](Cc2ccccc2)C(=O)N1` (stereo in doubt; 14b): in assay [3], the half-inhibitory concentration (IC50) was 4900 nM. Besides, on Mu-type opioid receptor [4] (read-out: pEC50 (converted)), the EC50 was 4170 nM.

For `CN/C1=N/C[C@@H](C(N)=O)NC(=O)[C@H](Cc2ccccc2)NC(=O)CNC(=O)[C@H](NC(=O)[C@@H](N)Cc2ccc(O)cc2)CN1` (stereo in doubt; 10b), at Mu-type opioid receptor [4] (read-out: pEC50 (converted)), the EC50 was 1620 nM.

In the case of `CS/C1=N/CCC[C@@H](C(N)=O)NC(=O)[C@H](CC(C)C)NC(=O)[C@H](Cc2ccccc2)NC(=O)CNC(=O)[C@H](NC(=O)[C@@H](N)Cc2ccc(O)cc2)CCCN1`, the values for the IC50 (on Mu-type opioid receptor [2]; in assay [3]) were 28.8 nM and 251 nM, respectively. Moreover, the values for the Ki (on Mu-type opioid receptor [2]; in assay [3]) were 21 nM and 191 nM, respectively. Further, the EC50 at Mu-type opioid receptor [4] (read-out: EC50) is 652 nM; on Mu-type opioid receptor [4] (read-out: pEC50 (converted)) it was 661 nM. In addition, the Ratio Ki in the assay filed under Rattus norvegicus was determined as 9.1.

As for `CC(C)C[C@@H]1NC(=O)[C@H](Cc2ccccc2)NC(=O)CNC(=O)[C@H](NC(=O)[C@@H](N)Cc2ccc(O)cc2)CCCN/C(N)=N\CCC[C@@H](C(N)=O)NC1=O`, the inhibitory constant (Ki) is above 500 nM in assay [1], 18.4 nM at Mu-type opioid receptor [2] and 108 nM in assay [3]. Besides, the IC50 is 25.1 nM on Mu-type opioid receptor [2] and 145 nM in assay [3]. In addition, the EC50 at Mu-type opioid receptor [4] (read-out: EC50) came to 3010 nM. Further, the Ratio Ki in the assay filed under Rattus norvegicus is 5.9.

With `NC(=O)[C@@H]1C/N=C(/N2CCCC2)NC[C@@H](NC(=O)[C@@H](N)Cc2ccc(O)cc2)C(=O)NCC(=O)N[C@@H](Cc2ccccc2)C(=O)N1` (stereo in doubt; 13a), in assay [1], the Ki is above 500 nM. The EC50 on Mu-type opioid receptor [4] (read-out: pEC50 (converted)) was 1070 nM.

Consider `C/N=C1/NCCC[C@@H](C(N)=O)NC(=O)[C@H](CC(C)C)NC(=O)[C@H](Cc2ccccc2)NC(=O)CNC(=O)[C@H](NC(=O)[C@@H](N)Cc2ccc(O)cc2)CCCN1`, for which the values for the inhibitory constant (Ki) (in assay [1]; on Mu-type opioid receptor [2]; in assay [3]) were above 300 nM, 17.9 nM and 185 nM, respectively. In addition, the IC50 at Mu-type opioid receptor [2] was 24 nM; in assay [3], 245 nM. In addition, the EC50 at Mu-type opioid receptor [4] (read-out: EC50) was determined as 1230 nM. In addition, the Ratio Ki in the assay listed under Rattus norvegicus was found to be 10.3.

As for `NC(=O)[C@@H]1C/N=C(/N2CCCCC2)NC[C@@H](NC(=O)[C@@H](N)Cc2ccc(O)cc2)C(=O)NCC(=O)N[C@@H](Cc2ccccc2)C(=O)N1` (stereo in doubt; 14a), the half-maximal inhibitory concentration (IC50) at Mu-type opioid receptor [5] was found to be 398 nM. Moreover, the EC50 on Mu-type opioid receptor [4] (read-out: pEC50 (converted)) was 1450 nM.

The compound `NC(=O)[C@@H]1C/N=C(/N2CCCC2)NC[C@@H](NC(=O)[C@@H](N)Cc2ccc(O)cc2)C(=O)NCC(=O)N[C@@H](Cc2ccccc2)C(=O)N1` (stereo in doubt; 13b) registered a Ki in assay [1] above 500 nM. Further, at Mu-type opioid receptor [4] (read-out: pEC50 (converted)), the EC50 is 2820 nM.

Regarding `NC(=O)[C@@H]1C/N=C(/N2CCCC2)NC[C@@H](NC(=O)[C@@H](N)Cc2ccc(O)cc2)C(=O)NCC(=O)N[C@@H](Cc2ccccc2)C(=O)N1` (stereo in doubt; 13c), the inhibitory constant (Ki) in assay [1] was above 500 nM. Further, on Mu-type opioid receptor [4] (read-out: pEC50 (converted)), the EC50 was 4790 nM.

With `CN/C1=N/C[C@@H](C(N)=O)NC(=O)[C@H](Cc2ccccc2)NC(=O)CNC(=O)[C@H](NC(=O)[C@@H](N)Cc2ccc(O)cc2)CN1` (stereo in doubt; 10a), the EC50 on Mu-type opioid receptor [4] (read-out: pEC50 (converted)) was 282 nM.

As to `NC(=O)[C@@H]1CNC(=S)NC[C@@H](NC(=O)[C@@H](N)Cc2ccc(O)cc2)C(=O)NCC(=O)N[C@@H](Cc2ccccc2)C(=O)N1` (stereo in doubt; 7a), the IC50 at Mu-type opioid receptor [5] was 1.76 nM.

Regarding `NC(=O)[C@@H]1C/N=C(/N2CCCCC2)NC[C@@H](NC(=O)[C@@H](N)Cc2ccc(O)cc2)C(=O)NCC(=O)N[C@@H](Cc2ccccc2)C(=O)N1` (stereo in doubt; 14c), the inhibition constant Ki in assay [3] amounted to 3500 nM. Also, the EC50 on Mu-type opioid receptor [4] (read-out: pEC50 (converted)) is 7590 nM.
